Reference: ChEMBL document CHEMBL4184325, “Discovery of 4,7-Diamino-5-(4-phenoxyphenyl)-6-methylene-pyrimido[5,4- b]pyrrolizines as Novel Bruton's Tyrosine Kinase Inhibitors” (J Med Chem, 2018)
Each block holds one compound with its values, some of them ahead of it.

Experiments:
[1] = Drug metabolism in human liver microsomes treated with (S)-N-(4-Amino-6-methylene-5-(4-phenoxyphenyl)-7,8-dihydro-6H-pyrimido[5,4-b]pyrrolizin-7-yl)but-2-ynamide after 3 hrs; assay type: ADME, microsome
[2] = Drug metabolism in rat liver microsomes treated with (S)-N-(4-Amino-6-methylene-5-(4-phenoxyphenyl)-7,8-dihydro-6H-pyrimido[5,4-b]pyrrolizin-7-yl)but-2-ynamide after 3 hrs; assay type: ADME, microsome
[3] = Drug metabolism in mouse liver microsomes treated with (S)-N-(4-Amino-6-methylene-5-(4-phenoxyphenyl)-7,8-dihydro-6H-pyrimido[5,4-b]pyrrolizin-7-yl)but-2-ynamide after 3 hrs; assay type: ADME, microsome
[4] = target: Tyrosine-protein kinase BTK (Homo sapiens, UniProt Q06187); experiment: Inhibition of recombinant human BTK using Poly(Glu, Tyr) 4:1 as substrate after 1 hr by ELISA
Sequence of Tyrosine-protein kinase BTK (Homo sapiens, UniProt Q06187) (Q06187 whole entry): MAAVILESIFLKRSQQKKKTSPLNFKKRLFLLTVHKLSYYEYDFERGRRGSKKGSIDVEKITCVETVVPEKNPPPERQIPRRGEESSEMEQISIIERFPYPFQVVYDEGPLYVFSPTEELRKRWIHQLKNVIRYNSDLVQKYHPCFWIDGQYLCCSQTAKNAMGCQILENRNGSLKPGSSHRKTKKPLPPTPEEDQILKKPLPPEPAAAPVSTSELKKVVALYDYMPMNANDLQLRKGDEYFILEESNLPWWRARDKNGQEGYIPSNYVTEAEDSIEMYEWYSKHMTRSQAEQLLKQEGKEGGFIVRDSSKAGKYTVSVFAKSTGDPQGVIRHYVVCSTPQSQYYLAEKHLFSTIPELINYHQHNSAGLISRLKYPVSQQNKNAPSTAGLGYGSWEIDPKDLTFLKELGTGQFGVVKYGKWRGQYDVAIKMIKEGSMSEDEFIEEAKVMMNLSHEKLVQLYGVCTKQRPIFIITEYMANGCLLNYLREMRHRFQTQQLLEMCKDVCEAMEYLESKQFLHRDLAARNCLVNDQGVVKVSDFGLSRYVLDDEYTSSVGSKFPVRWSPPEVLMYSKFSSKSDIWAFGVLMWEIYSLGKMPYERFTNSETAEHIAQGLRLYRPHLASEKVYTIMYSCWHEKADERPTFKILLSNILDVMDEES

[5] = Drug metabolism in rat liver microsomes assessed as (S)-N-(4-amino-6-methylene-5-(4-phenoxyphenyl)-7,8-dihydro-6H-pyrimido[5,4-b]pyrrolizin-7-yl)-4-hydroxybut-2-ynamide formation after 3 hrs; assay type: ADME, microsome
Rattus norvegicus [6] = experiment: Volume of distribution at steady state in rat at 1 mg/kg, iv; assay type: ADME, organism-based; conditions: in vivo
Method in brief: (§1)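 Rats were given compound at 1 mg/kg iv or 3 mg/kg po. Vehicle was DMSO, Tween 80 and normal saline. Values are the average of three determinations.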

[7] = Cmax in rat at 3 mg/kg, po; assay type: ADME, organism-based; design: dose 3 mg/kg, route oral; conditions: in vivo
Method in brief: (§2)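 Rats dosed orally at 3 mg/kg; vehicle DMSO, Tween 80, normal saline; values are the average of three determinations.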

[8] = Drug metabolism in human liver microsomes assessed as (S)-N-(4-amino-5-(4-hydroxyphenyl)-6-methylene-7,8-dihydro-6H-pyrimido[5,4-b]pyrrolizin-7-yl)but-2-ynamide formation after 3 hrs; assay type: ADME, microsome
Rattus norvegicus [9] = experiment: Half life in rat at 1 mg/kg, iv; assay type: ADME, organism-based; conditions: in vivo
Method in brief: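 Rats given 1 mg/kg intravenously; vehicle DMSO, Tween 80, normal saline; values are the average of three determinations.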

[10] = Drug metabolism in rat liver microsomes assessed as (S)-N-(4-amino-5-(4-(4-hydroxyphenoxy)phenyl)-6-methylene-7,8-dihydro-6H-pyrimido[5,4-b]pyrrolizin-7-yl)-4-hydroxybut-2-ynamide formation after 3 hrs; assay type: ADME, microsome
[11] = Drug metabolism in mouse liver microsomes assessed as (S)-N-(4-amino-6-methylene-5-(4-phenoxyphenyl)-7,8-dihydro-6H-pyrimido[5,4-b]pyrrolizin-7-yl)-4-hydroxybut-2-ynamide formation after 3 hrs; assay type: ADME, microsome
[12] = Drug metabolism in human liver microsomes assessed as (S)-N-(4-amino-6-methylene-5-(4-phenoxyphenyl)-7,8-dihydro-6H-pyrimido[5,4-b]pyrrolizin-7-yl)-4-hydroxybut-2-ynamide formation after 3 hrs; assay type: ADME, microsome
[13] = Drug metabolism in human liver microsomes assessed as (S)-N-(4-amino-5-(4-(4-hydroxyphenoxy)phenyl)-6-methylene-7,8-dihydro-6H-pyrimido[5,4-b]pyrrolizin-7-yl)-4-hydroxybut-2-ynamide formation after 3 hrs; assay type: ADME, microsome
[14] = Drug metabolism in rat liver microsomes assessed as (S)-N-(4-amino-5-(4-(4-hydroxyphenoxy)phenyl)-6-methylene-7,8-dihydro-6H-pyrimido[5,4-b]pyrrolizin-7-yl)but-2-ynamide formation after 3 hrs; assay type: ADME, microsome
[15] = Drug metabolism in mouse liver microsomes assessed as (S)-4-(4-(4,7-diamino-6-methylene-7,8-dihydro-6H-pyrimido[5,4-b]pyrrolizin-5-yl)phenoxy)phenol formation after 3 hrs; assay type: ADME, microsome
[16] = Drug metabolism in mouse liver microsomes assessed as (S)-N-(4-amino-5-(4-(4-hydroxyphenoxy)phenyl)-6-methylene-7,8-dihydro-6H-pyrimido[5,4-b]pyrrolizin-7-yl)but-2-ynamide formation after 3 hrs; assay type: ADME, microsome
[17] = Drug metabolism in rat liver microsomes assessed as (S)-N-(4-amino-5-(4-hydroxyphenyl)-6-methylene-7,8-dihydro-6H-pyrimido[5,4-b]pyrrolizin-7-yl)but-2-ynamide formation after 3 hrs; assay type: ADME, microsome
Rattus norvegicus [18] = experiment: (§3) Oral bioavailability in rat at 3 mg/kg; assay type: ADME, organism-based; conditions: in vivo; method in brief: as §1
[19] = Tmax in rat at 3 mg/kg, po; assay type: ADME, organism-based; conditions: in vivo; method in brief: as §1
Rattus norvegicus [20] = experiment: AUC (0 to infinity) in rat at 3 mg/kg, po; assay type: ADME, organism-based; design: dose 3 mg/kg, time infinity, route oral; conditions: in vivo; method in brief: as §2
TMD8 = experiment: Antiproliferative activity against human TMD8 cells after 72 hrs by MTT assay; assay type: functional, cell-based; conditions: TMD8, 72 h
Method in brief: (§4)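 Cells grown in RPMI-1640 with FBS at 37 °C, 5% CO2. Seeded and grown 2 h, then treated with various concentrations in PBS solution, each in triplicate, and cultured a further 72 h. Viability read by MTT. IC50 from the Logit method, given as mean ± SD of three independent determinations.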

Ramos = experiment: Antiproliferative activity against human Ramos cells after 72 hrs by MTT assay; assay type: functional, cell-based; method in brief: as §4
[21] = as §3; assay type: ADME, organism-based; conditions: in vivo; method in brief: as §1
Mus musculus = experiment: Toxicity in CB17 SCID nude mouse xenografted with human TMD8 cells assessed as change in body weight at 25 mg/kg, po qd administered for 13 consecutive days measured during compound dosing up to day 17 post dose; assay type: organism-based; conditions: in vivo
[22] = Drug metabolism in human liver microsomes treated with (S)-N-(4-Amino-6-methylene-5-(4-phenoxyphenyl)-7,8-dihydro-6H-pyrimido[5,4-b]pyrrolizin-7-yl)acrylamide after 3 hrs; assay type: ADME, microsome
[23] = Drug metabolism in rat liver microsomes treated with (S)-N-(4-Amino-6-methylene-5-(4-phenoxyphenyl)-7,8-dihydro-6H-pyrimido[5,4-b]pyrrolizin-7-yl)acrylamide after 3 hrs; assay type: ADME, microsome
[24] = Drug metabolism in mouse liver microsomes treated with (S)-N-(4-Amino-6-methylene-5-(4-phenoxyphenyl)-7,8-dihydro-6H-pyrimido[5,4-b]pyrrolizin-7-yl)acrylamide after 3 hrs; assay type: ADME, microsome
[25] = target: Tyrosine-protein kinase BTK (Homo sapiens, UniProt Q06187, C481S); experiment: Inhibition of recombinant full-length N-terminal His-tagged human BTK C481S mutant expressed in baculovirus infected Sf9 insect cells using Poly(Glu, Tyr) 4:1 as substrate after 1 hr by ELISA
Sequence of Tyrosine-protein kinase BTK (Homo sapiens, UniProt Q06187, C481S) (Q06187 2-659 C481S limits assumed): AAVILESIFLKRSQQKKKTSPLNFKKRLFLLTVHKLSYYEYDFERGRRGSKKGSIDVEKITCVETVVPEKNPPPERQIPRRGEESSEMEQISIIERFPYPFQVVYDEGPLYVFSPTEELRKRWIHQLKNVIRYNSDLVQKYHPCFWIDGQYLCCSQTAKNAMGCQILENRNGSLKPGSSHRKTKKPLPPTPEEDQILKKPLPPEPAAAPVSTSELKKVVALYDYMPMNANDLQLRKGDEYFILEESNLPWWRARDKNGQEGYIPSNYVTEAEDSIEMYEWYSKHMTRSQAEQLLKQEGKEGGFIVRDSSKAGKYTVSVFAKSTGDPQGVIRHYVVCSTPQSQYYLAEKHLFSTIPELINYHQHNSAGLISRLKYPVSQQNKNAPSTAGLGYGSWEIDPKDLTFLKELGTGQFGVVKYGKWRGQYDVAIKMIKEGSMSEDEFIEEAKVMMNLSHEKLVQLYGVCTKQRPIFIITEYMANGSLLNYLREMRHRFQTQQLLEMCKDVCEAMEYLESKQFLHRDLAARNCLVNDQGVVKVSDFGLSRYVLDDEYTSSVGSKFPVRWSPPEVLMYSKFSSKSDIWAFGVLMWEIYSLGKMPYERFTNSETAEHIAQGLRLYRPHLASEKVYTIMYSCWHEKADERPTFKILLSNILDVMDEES

[26] = target: Receptor tyrosine-protein kinase erbB-4 (Homo sapiens, UniProt Q15303); experiment: Inhibition of partial length human ErbB4 expressed in bacteria assessed as residual activity at 1 uM relative to control
Sequence of Receptor tyrosine-protein kinase erbB-4 (Q15303 whole entry): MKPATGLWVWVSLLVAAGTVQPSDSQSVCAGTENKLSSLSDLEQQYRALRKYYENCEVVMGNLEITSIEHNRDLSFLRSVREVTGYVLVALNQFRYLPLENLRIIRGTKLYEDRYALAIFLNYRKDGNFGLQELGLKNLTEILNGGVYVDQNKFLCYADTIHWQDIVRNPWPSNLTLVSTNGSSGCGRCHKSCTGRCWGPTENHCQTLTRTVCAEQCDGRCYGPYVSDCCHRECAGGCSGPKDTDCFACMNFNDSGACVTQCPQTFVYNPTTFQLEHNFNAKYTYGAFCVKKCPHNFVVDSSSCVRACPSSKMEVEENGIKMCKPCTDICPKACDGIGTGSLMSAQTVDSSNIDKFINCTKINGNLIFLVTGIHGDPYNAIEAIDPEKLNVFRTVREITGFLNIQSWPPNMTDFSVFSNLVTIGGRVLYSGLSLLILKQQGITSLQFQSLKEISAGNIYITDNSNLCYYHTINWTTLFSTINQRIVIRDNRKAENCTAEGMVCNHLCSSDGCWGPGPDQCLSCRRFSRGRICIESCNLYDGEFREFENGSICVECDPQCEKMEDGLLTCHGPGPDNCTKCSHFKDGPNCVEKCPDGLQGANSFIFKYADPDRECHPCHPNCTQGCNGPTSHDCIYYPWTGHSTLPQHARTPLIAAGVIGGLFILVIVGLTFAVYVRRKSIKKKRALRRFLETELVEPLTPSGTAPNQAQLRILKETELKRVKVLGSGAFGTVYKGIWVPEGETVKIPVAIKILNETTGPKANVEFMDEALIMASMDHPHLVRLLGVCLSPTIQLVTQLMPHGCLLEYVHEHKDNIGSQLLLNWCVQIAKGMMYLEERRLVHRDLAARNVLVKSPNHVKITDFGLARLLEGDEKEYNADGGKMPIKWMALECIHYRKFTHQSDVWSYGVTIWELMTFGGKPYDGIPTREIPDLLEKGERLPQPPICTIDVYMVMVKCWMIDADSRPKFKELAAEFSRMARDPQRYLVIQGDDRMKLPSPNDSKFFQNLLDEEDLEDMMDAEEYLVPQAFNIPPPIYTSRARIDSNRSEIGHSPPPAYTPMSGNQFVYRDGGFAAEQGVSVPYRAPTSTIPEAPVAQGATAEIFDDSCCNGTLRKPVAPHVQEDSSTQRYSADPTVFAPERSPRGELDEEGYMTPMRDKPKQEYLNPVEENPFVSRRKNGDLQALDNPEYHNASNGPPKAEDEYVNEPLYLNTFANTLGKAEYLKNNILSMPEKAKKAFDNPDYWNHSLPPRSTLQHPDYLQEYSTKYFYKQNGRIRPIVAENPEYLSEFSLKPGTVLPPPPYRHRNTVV
Method in brief: (§5)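 KINOMEscan competition binding panel of 468 kinases with compound at 1 μM. Result is % control = (test − positive control signal)/(DMSO negative − positive control signal) × 100.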

[27] = target: Tyrosine-protein kinase Blk (Homo sapiens, UniProt P51451); experiment: Inhibition of partial length human BLK expressed in bacteria assessed as residual activity at 1 uM relative to control; method in brief: as §5
Sequence of Tyrosine-protein kinase Blk (P51451 2-505 limits assumed): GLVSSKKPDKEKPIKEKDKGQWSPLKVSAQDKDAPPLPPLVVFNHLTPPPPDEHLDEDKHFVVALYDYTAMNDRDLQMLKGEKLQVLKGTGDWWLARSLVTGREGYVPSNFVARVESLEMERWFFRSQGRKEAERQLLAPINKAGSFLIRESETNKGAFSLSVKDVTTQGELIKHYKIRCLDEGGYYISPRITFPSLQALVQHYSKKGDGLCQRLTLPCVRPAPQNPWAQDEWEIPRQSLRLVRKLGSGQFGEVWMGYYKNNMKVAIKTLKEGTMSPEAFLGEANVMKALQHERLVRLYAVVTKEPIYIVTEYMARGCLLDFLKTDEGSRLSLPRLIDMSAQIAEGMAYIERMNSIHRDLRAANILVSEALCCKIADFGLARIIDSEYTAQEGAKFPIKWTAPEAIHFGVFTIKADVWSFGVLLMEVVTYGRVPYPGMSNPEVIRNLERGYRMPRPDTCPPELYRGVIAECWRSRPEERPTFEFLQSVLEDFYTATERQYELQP

[28] = target: Dual specificity mitogen-activated protein kinase kinase; MEK1/2 (Homo sapiens) (UniProt P36507+Q02750); experiment: Inhibition of human MEK assessed as residual activity at 1 uM relative to control; assay type: protein assay; method in brief: as §5
Sequence of Dual specificity mitogen-activated protein kinase kinase; MEK1/2 (Homo sapiens) (P36507 whole entry, looked up): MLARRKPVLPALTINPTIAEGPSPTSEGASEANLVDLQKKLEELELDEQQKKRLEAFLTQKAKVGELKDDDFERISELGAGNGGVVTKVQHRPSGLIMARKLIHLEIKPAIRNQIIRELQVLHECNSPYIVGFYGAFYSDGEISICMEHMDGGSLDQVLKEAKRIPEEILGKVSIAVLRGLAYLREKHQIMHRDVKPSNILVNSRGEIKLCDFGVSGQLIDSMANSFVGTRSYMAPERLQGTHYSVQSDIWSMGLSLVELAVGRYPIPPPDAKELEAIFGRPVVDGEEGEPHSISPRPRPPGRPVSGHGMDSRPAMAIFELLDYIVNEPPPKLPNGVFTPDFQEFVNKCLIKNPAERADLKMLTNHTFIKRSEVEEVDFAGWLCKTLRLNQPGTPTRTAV
Sequence of Dual specificity mitogen-activated protein kinase kinase; MEK1/2 (Homo sapiens) (Q02750 whole entry, looked up): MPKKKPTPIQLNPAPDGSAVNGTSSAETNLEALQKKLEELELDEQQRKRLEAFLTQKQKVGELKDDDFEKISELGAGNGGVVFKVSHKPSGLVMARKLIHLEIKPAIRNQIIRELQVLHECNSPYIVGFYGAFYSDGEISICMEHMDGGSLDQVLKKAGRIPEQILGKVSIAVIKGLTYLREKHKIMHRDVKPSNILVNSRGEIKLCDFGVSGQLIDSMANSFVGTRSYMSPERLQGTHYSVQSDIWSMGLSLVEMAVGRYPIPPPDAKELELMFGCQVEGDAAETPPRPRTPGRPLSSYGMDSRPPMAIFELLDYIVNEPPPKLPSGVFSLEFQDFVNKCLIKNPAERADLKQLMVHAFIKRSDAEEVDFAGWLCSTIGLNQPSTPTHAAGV

Compound: C=C1c2c(-c3ccc(O)cc3)c3c(N)ncnc3n2C[C@H]1NC(=O)C#CC
Drug metabolism [1]: Metabolite_Detected
Drug metabolism [2]: Metabolite_Detected

Compound: C=CC(=O)NCCC(=O)NC1Cn2c(c(-c3ccc(Oc4ccccc4)cc3)c3c(N)ncnc32)C1=C (stereo not drawn)
IC50 [4]: 725 nM

Compound: C=CC(=O)N[C@@H]1Cn2c(c(-c3ccc(C(=O)N[C@@H](COC)c4ccccn4)cc3)c3c(N)ncnc32)C1=C
IC50 [4]: 4.3 nM

Compound: C=CC(=O)N[C@@H]1Cn2c(c(-c3ccc(C(=O)N[C@@H](C)c4ccccn4)cc3)c3c(N)ncnc32)C1=C
IC50 [4]: 50.4 nM

Compound: C=CC(=O)N[C@@H]1Cn2c(c(-c3ccc(C(=O)Nc4ccccn4)cc3)c3c(N)ncnc32)C1=C
IC50 (TMD8): 4 nM
IC50 [4]: 0.5 nM
IC50 (Ramos): 14300 nM
bioavailability [21]: 8.24%

Compound: C=CC(=O)N[C@@H]1Cn2c(c(-c3ccc(Oc4ccc(F)cc4)cc3)c3c(N)ncnc32)C1=C
IC50 [4]: 2.2 nM

Compound: C=C1c2c(-c3ccc(Oc4ccc(O)cc4)cc3)c3c(N)ncnc3n2C[C@H]1NC(=O)C#CCO
Drug metabolism [1]: Metabolite_Detected
Drug metabolism [2]: Metabolite_Detected

Compound: C=CC(=O)N1CCC[C@@H](n2nc(-c3ccc(Oc4ccccc4)cc3)c3c(N)ncnc32)C1 [IBRUTINIB]
Activity (Mus musculus): Non-Toxic
IC50 (TMD8): 10 nM
IC50 (Ramos): 920 nM
AUC (Rattus norvegicus [20]): 57 ng·h/mL

Compound: C=CC(=O)N[C@@H]1Cn2c(c(-c3ccc(Oc4ccc(O)cc4)cc3)c3c(N)ncnc32)C1=C
Drug metabolism [22]: Metabolite_Detected
Drug metabolism [23]: Metabolite_Detected
Drug metabolism [24]: Metabolite_Detected

Compound: C=CC(=O)NC1Cn2c(c(-c3ccc(Oc4ccccc4)cc3)c3c(N)ncnc32)C1=C (racemic)
IC50 [25]: 464 nM
Activity [26]: < 1%
IC50 [4]: 2.8 nM
Activity [27]: < 1%
Activity [28]: < 1%

Compound: C=CC(=O)NCC(=O)NC1Cn2c(c(-c3ccc(Oc4ccccc4)cc3)c3c(N)ncnc32)C1=C (stereo not drawn)
IC50 [4]: 23.6 nM

Compound: C=CC(=O)N[C@@H]1Cn2c(c(-c3ccc(Oc4ccc(C(C)(C)C)cc4)cc3)c3c(N)ncnc32)C1=C
IC50 [4]: 3.7 nM

Compound: C=CC(=O)N[C@@H]1Cn2c(c(-c3ccc(O)cc3)c3c(N)ncnc32)C1=C
Drug metabolism [22]: Metabolite_Detected
Drug metabolism [23]: Metabolite_Detected

Compound: CCC(=O)NC1CCc2c(-c3ccc(Oc4ccccc4)cc3)c3c(N)ncnc3n2C1 (stereo not drawn)
IC50 [4]: 417 nM

Compound: C=CC(=O)N[C@@H]1Cn2c(c(-c3ccc(Oc4ccc(C(F)(F)F)cc4)cc3)c3c(N)ncnc32)C1=C
IC50 [4]: 7.4 nM

Compound: C=CC(=O)NC1(C(=O)NC2Cn3c(c(-c4ccc(Oc5ccccc5)cc4)c4c(N)ncnc43)C2=C)CC1 (stereo not drawn)
IC50 [4]: 23.8 nM

Compound: C=CC(=O)N[C@@H]1Cn2c(c(-c3ccc(Oc4ccc(OC(F)(F)F)cc4)cc3)c3c(N)ncnc32)C1=C
IC50 [4]: 3.5 nM

Compound: C=CC(=O)N[C@@H]1Cn2c(c(-c3ccc(C(=O)NCc4ccccn4)cc3)c3c(N)ncnc32)C1=C
IC50 [4]: 3.1 nM

Compound: C=CC(=O)N[C@@H]1Cn2c(c(-c3ccc(C(=O)Nc4cc(C(F)(F)F)ccn4)cc3)c3c(N)ncnc32)C1=C
IC50 [4]: 0.8 nM

Compound: C=C1c2c(-c3ccc(Oc4ccc(O)cc4)cc3)c3c(N)ncnc3n2C[C@H]1N
Drug metabolism [23]: Metabolite_Detected
Drug metabolism [24]: Metabolite_Detected
Drug metabolism [3]: Metabolite_Detected

The remaining lines, values ahead:

Drug metabolism [1]: Metabolite_Detected
Drug metabolism [2]: Metabolite_Detected
Drug metabolism [3]: Metabolite_Detected
Compound: C=C1c2c(-c3ccc(Oc4ccccc4)cc3)c3c(N)ncnc3n2C[C@H]1NC(=O)C#CCO

Drug metabolism [1]: Metabolite_Detected
Drug metabolism [2]: Metabolite_Detected
Drug metabolism [3]: Metabolite_Detected
Compound: C=C1c2c(-c3ccc(Oc4ccc(O)cc4)cc3)c3c(N)ncnc3n2C[C@H]1NC(=O)C#CC

Drug metabolism [5]: Metabolite_Detected
Vdss (Rattus norvegicus [6]): 1.39 L/kg
Cmax [7]: 340 ng/mL
Drug metabolism [8]: Metabolite_Detected
IC50 [4]: 0.4 nM
t1/2 (Rattus norvegicus [9]): 32.4 min
Drug metabolism [10]: Metabolite_Detected
Drug metabolism [11]: Metabolite_Detected
Drug metabolism [12]: Metabolite_Detected
Drug metabolism [13]: Metabolite_Detected
Drug metabolism [14]: Metabolite_Detected
Drug metabolism [15]: Metabolite_Detected
Drug metabolism [16]: Metabolite_Detected
Drug metabolism [17]: Metabolite_Detected
F (Rattus norvegicus [18]): 35.8%
Tmax [19]: 15 min
AUC (Rattus norvegicus [20]): 557 ng·h/mL
Compound: C=C1c2c(-c3ccc(Oc4ccccc4)cc3)c3c(N)ncnc3n2C[C@H]1NC(=O)C#CC

IC50 [4]: 62.6 nM
Compound: C=C1c2c(-c3ccc(Oc4ccccc4)cc3)c3c(N)ncnc3n2CC1NC(=O)CC (stereo not drawn)

IC50 [4]: 3.3 nM
Compound: C=C1c2c(-c3ccc(Oc4ccccc4)cc3)c3c(N)ncnc3n2C[C@@H]1NC(=O)C#CC

Drug metabolism [22]: Metabolite_Detected
Drug metabolism [23]: Metabolite_Detected
Drug metabolism [24]: Metabolite_Detected
Compound: C=C1c2c(-c3ccc(Oc4ccccc4)cc3)c3c(N)ncnc3n2C[C@H]1NC(=O)C(O)CO (stereo partly drawn)

IC50 [4]: 6.1 nM
Compound: C=CC(=O)N[C@H]1Cn2c(c(-c3ccc(Oc4ccccc4)cc3)c3c(N)ncnc32)C1=C

IC50 [4]: 2.1 nM
Compound: C=C1c2c(-c3ccc(Oc4ccccc4)cc3)c3c(N)ncnc3n2CC1NC(=O)C#CC (racemic)

Drug metabolism [22]: Metabolite_Detected
Drug metabolism [23]: Metabolite_Detected
Drug metabolism [24]: Metabolite_Detected
Compound: C=C1c2c(-c3ccc(Oc4ccccc4)cc3)c3c(N)ncnc3n2C[C@H]1NC(=O)C=CO

IC50 [4]: 40.1 nM
Compound: C=CC(=O)N[C@@H](C)C(=O)NC1Cn2c(c(-c3ccc(Oc4ccccc4)cc3)c3c(N)ncnc32)C1=C (stereo partly drawn)

IC50 [4]: 4.3 nM
Compound: C=C1c2c(-c3ccc(Oc4ccccc4)cc3)c3c(N)ncnc3n2CC1NC(=O)/C=C/CN(C)C (stereo not drawn)

IC50 [4]: > 1000 nM
Compound: C=C1c2c(-c3ccc(Oc4ccccc4)cc3)c3c(N)ncnc3n2CC1N (stereo not drawn)
